For assay [1], the system named is Streptococcus pyogenes. The experiment in a line: In vitro antibacterial activity of compound against Streptococcus pyogenes C 203 SKF 13400. The assay is classed as functional. The essentials: (§1)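 Streptococcal MICs were run by twofold microdilution in Todd-Hewitt broth over 128-0.0001 µg/mL. Inoculum was 10^4 cfu/mL, with incubation at 37 °C for 18-24 h.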
Assay [2] deals with Staphylococcus epidermidis. The experiment in a line: In vitro antibacterial activity of compound against Staphylococcus epidermidis ATCC 12228. The assay is classed as functional. An outline of the steps:
(§2)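 Twofold microdilution MIC in Iso-Sensitest broth over 128-0.0001 µg/mL. Inoculum was 10^4 cfu/mL, with incubation at 37 °C for 18-24 h.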

Assay [3] relates to Klebsiella pneumoniae. As to the kind of experiment: In vitro antibacterial activity of compound against Klebsiella pneumoniae ISM. The assay is classed as functional.
In assay [4] the test system is Mycobacterium avium. As to the kind of experiment: 90% inhibition of the 20 Mycobacterium avium complex (MAC) clinical isolates.
In assay [5] the test system is Streptococcus pyogenes. The experiment in a line: Inhibitory concentration of compound against Streptococcus pyogenus septicemia in the mouse, administarted in subcutaneous route. The settings on record: sc. The assay is classed as functional. The essentials: (§3)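 Male and female CD1 mice (18-22 g) were infected ip with S. pyogenes C203, with the challenge set so untreated mice died within 48 h. Groups of five received a single treatment immediately after infection. ED50 was calculated from the percentage surviving at each dose on day 10.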

Assay [6] deals with Haemophilus influenzae. As to the kind of experiment: In vitro antibacterial activity of compound against Haemophilus influenzae ATCC 19418. The assay is classed as functional.
The test system of assay [7] is Streptococcus pyogenes. The experiment in a line: Minimum inhibitory concentration of compound against Streptococcus pyogenus septicemia in the mouse. The assay is classed as functional.
The subject of assay [8] is Escherichia coli. As to the kind of experiment: In vitro antibacterial activity of compound against Escherichia coli SKF 12140. The assay is classed as functional.
Assay [9] has as its system Mycobacterium avium. The experiment in a line: 50% inhibition of the 20 Mycobacterium (MAC) avium complex clinical isolates. The assay is classed as functional. An outline of the steps: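 Agar-dilution MICs, 2-fold dilutions over 128-0.0001 μg/mL, on Middlebrook 7H10 agar with 2% glycerol and 10% OADC. Organisms from Loevenstein-Jensen slants were grown in 7H9 broth with 0.5% Tween and 10% OADC, adjusted to McFarland no. 1, and spotted with a multipoint inoculator. Plates were sealed and incubated at 22, 30 or 37 °C for 4-20 days depending on strain.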

Assay [10] has as its system Enterococcus faecalis. As to the kind of experiment: In vitro antibacterial activity of compound against Streptococcus faecalis ATCC 7080. The assay is classed as functional. An outline of the steps:
as §2

Assay [11] has as its system Mycobacterium avium. The experiment in a line: Minimum inhibitory concentration of compound against 20 Mycobacterium avium complex (MAC) clinical isolates.
For assay [12], the system named is Staphylococcus aureus. The experiment in a line: In vitro antibacterial activity of compound against Staphylococcus aureus Tour L 165. The assay is classed as functional. The essentials:
as §2

The test system of assay [13] is Streptococcus pyogenes. As to the kind of experiment: Inhibitory concentration of compound against Streptococcus pyogenus septicemia in the mouse, administarted in OS route. The assay is classed as functional. An outline of the steps:
as §3

The subject of assay [14] is Neisseria gonorrhoeae. The experiment in a line: In vitro antibacterial activity of compound against Neisseria gonorrhoeae ISM 68/126. The assay is classed as functional.
The test system of assay [15] is Proteus vulgaris. The experiment in a line: In vitro antibacterial activity of compound against Proteus vulgaris X19H ATCC 881. The assay is classed as functional.
Assay [16] concerns Streptococcus pneumoniae. As to the kind of experiment: In vitro antibacterial activity of compound against Streptococcus pneumoniae UC 41. The assay is classed as functional. The essentials: as §1
Assay [17] concerns Pseudomonas aeruginosa. The experiment in a line: In vitro antibacterial activity of compound against Pseudomonas aeruginosa ATCC 10145. The assay is classed as functional. The essentials:
as §2

Values after ≈ are worked out from the molar mass of the structure shown.

`CCCCNc1nc2c(s1)c1c(O)c3c(O)c(C)c4c(c32)C(=O)C(C)(O/C=C/C(OC)C(C)C(OC(C)=O)C(C)C(O)C(C)C(O)C(C)/C=C/C=C(/C)C(=O)N1)O4` (configuration not stated): the MIC in assay [1] amounted to 0.063 µg/mL (≈ 0.0778 µM); in assay [2], 0.016 µg/mL (≈ 0.0198 µM); in assay [3], 64 µg/mL (≈ 79 µM); in assay [6], 0.125 µg/mL (≈ 0.154 µM); in [7] it was 0.063 µg/mL (≈ 0.0778 µM); in assay [8], 16 µg/mL (≈ 19.8 µM). The MIC is 1 µg/mL (≈ 1.23 µM) in [10]; 2 µg/mL (≈ 2.47 µM) in [11]; 0.032 µg/mL (≈ 0.0395 µM) in assay [12]; 0.125 µg/mL (≈ 0.154 µM) in assay [14]; 16 µg/mL (≈ 19.8 µM) in assay [15]; 0.063 µg/mL (≈ 0.0778 µM) in [16]. The MIC in assay [17] stood at 8 µg/mL (≈ 9.88 µM). In assay [4], this compound returned an MIC90 of 64 µg/mL (≈ 79 µM). The figures for the ED50 in assay [5] and in [13] were 6.6 mg/kg and over 10 mg/kg, respectively. In assay [9], this compound returned an MIC50 of 32 µg/mL (≈ 39.5 µM).

The term ED50 denotes the dose at which the effect has come halfway, by size or by number of responders. High values mean a need for a large dose, low ones an effect at a small dose. For orientation: MIC50 means an inhibitory concentration at the 50% level, which refers to growth in some studies and to a panel of isolates in others.

The values above are taken from ChEMBL document CHEMBL1124774, “Synthesis and biological activity of some derivatives of rifamycin P” (1990).
